Measurements reported in the RNAGym collection of RNA variant scans (doi:10.1126/science.aae0568).
This sample holds only a part of the variants without activity.

B1: tRNA (parent)
chain: GUUCCGUUGGCGUAAUGGUAACGCGUCUCCCUCCUAAGGAGAAGACUGCGGGUUCGAGUCCCGUACGGAACG

Variants of: B1
Experiment: yeast fitness relative to wild type (ratio to wild type); higher = fitter; tRNA-Arg(CCU), competitive growth, 37 C, YPD
Method in brief: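 Gene amplicons from the start population and from each of six end populations were read by 100-nucleotide paired-end sequencing. Those end populations came from pooled Saccharomyces cerevisiae strains carrying tRNA-Arg(CCU) gene variants at the native locus, competed in YPD at 37°C for 24 hours. Fitness relative to wild type was worked out from changes in genotype frequencies. Genotypes needed ≥ 100 starting reads, and estimates < 0.5 were set to 0.5.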

U13C C55A A65U and U13C C34G C46U A57U C60G A65C cannot be ordered by yeast fitness: at most 0.5 for the first, at most 0.5 for the second.

Compared with U13A C62A, U13A C62G is higher in yeast fitness: 0.668 for the first, 0.78 for the second.

U13A G39A A45G U54A and U13C C22G G38C A45U C49G cannot be ordered by yeast fitness: at most 0.5 for the first, at most 0.5 for the second.

First: U13A U16A C24G C33G C62G
Second: U13C A21G
The yeast fitness of the first is lower: at most 0.5 for the first, 1.09 for the second.

U13A G18C U26A and U13C G23C C49U cannot be ordered by yeast fitness: at most 0.5 for the first, at most 0.5 for the second.

Compared with U13A U32C, U13A U32A is lower in yeast fitness: 0.875 for the first, 0.69 for the second.

First: U13C G44A
Second: U13A U32A C62U G63A
The yeast fitness of the first is higher: 0.827 for the first, at most 0.5 for the second.

U13A U32C U54G C62U and U13C A37U C62A cannot be ordered by yeast fitness: at most 0.5 for the first, at most 0.5 for the second.

Compared with U13A G38C A69C, U13C A15U U16A U19A is lower in yeast fitness: 0.524 for the first, at most 0.5 for the second.

Compared with U13C A15G A43U, U13C A20C A43G is lower in yeast fitness: 0.752 for the first, 0.684 for the second.

Compared with U13C G23C A70G, U13C C33G G56C is lower in yeast fitness: 0.585 for the first, at most 0.5 for the second.

Going from U13A G18C C27U U54C A57U to U13A G41A A45C, the yeast fitness falls from 0.561 to 0.552.

U13C C29G A36U G41C A45C C49U U54C C61U and U13C A45U G63C cannot be ordered by yeast fitness: at most 0.5 for the first, at most 0.5 for the second.

Going from U13C A15G C30A C62G to U13C C22U G39C, the yeast fitness rises from at most 0.5 to 0.512.

Compared with U13A C46A G48C, U13A C66A is lower in yeast fitness: 1.08 for the first, 0.619 for the second.

U13C C30A G38A C55A A65C and U13C A15U U16A U19A C34U G67A G68C cannot be ordered by yeast fitness: at most 0.5 for the first, at most 0.5 for the second.

Compared with U13C A36C C61A, U13A U26G C29U is lower in yeast fitness: 0.651 for the first, at most 0.5 for the second.

First: U13C A43G A45U
Second: U13A G25C A45G A57G
The yeast fitness of the first is higher: 0.587 for the first, at most 0.5 for the second.

U13A C33G C55A and U13C C49G G50C A65U cannot be ordered by yeast fitness: at most 0.5 for the first, at most 0.5 for the second.

Going from U13A G23A U35G U59C to U13C C24G C61A, the yeast fitness rises from 0.528 to 0.54.

U13A G23A A36C G38A A65G and U13A U16C C34A cannot be ordered by yeast fitness: at most 0.5 for the first, at most 0.5 for the second.

First: U13A C31G C33U A37C A65U
Second: U13A C60U A69U
The yeast fitness of the first is lower: at most 0.5 for the first, 0.62 for the second.

Compared with U13C G39A, U13A U54C C55U C62U G68C is lower in yeast fitness: 0.982 for the first, 0.686 for the second.

Compared with U13C C30U C33U A69U A70G, U13A C31A G44A A57G A65C A70U is lower in yeast fitness: 0.568 for the first, at most 0.5 for the second.

Going from U13C C55G C61G C66U to U13C A20G C46U, the yeast fitness rises from at most 0.5 to 0.66.

First: U13C C22A C29U
Second: U13A G68C
The yeast fitness of the first is lower: at most 0.5 for the first, 0.762 for the second.

First: U13A G68A
Second: U13A U32A A37U G41A
The yeast fitness of the first is higher: 0.864 for the first, at most 0.5 for the second.

Compared with U13A C49G, U13C C46U G48A is lower in yeast fitness: 1.01 for the first, 0.732 for the second.

Compared with U13A U64C, U13A U64A is lower in yeast fitness: 0.922 for the first, 0.832 for the second.

Compared with U13A C33U A42G G52C A65G, U13A C60U is higher in yeast fitness: at most 0.5 for the first, 0.699 for the second.

Going from U13C G25C C30G to U13C A42G G56U, the yeast fitness falls from 0.611 to at most 0.5.

Going from U13A U47A C60A to U13C A43U A69C, the yeast fitness rises from 0.58 to 0.766.

First: U13C C22U C27U A37C G67A
Second: U13A U16A U54A
The yeast fitness of the first is lower: at most 0.5 for the first, 0.505 for the second.

First: U13C C55A A69U
Second: U13C G23C
The yeast fitness of the first is higher: 0.624 for the first, 0.511 for the second.

First: U13C C29A G51C
Second: U13C C22U A45U G48A C55A
The yeast fitness of the first is higher: 0.624 for the first, at most 0.5 for the second.

First: U13A G18C C27U A65G
Second: U13C G38C A43C G51C G56C
The yeast fitness of the first is lower: at most 0.5 for the first, 0.531 for the second.

U13A U16A C61U G63C and U13A G56A C61G A70G cannot be ordered by yeast fitness: at most 0.5 for the first, at most 0.5 for the second.

Going from U13C A14U G41C G48C to U13C C30U C33U, the yeast fitness rises from at most 0.5 to 0.537.

Going from U13C G18A C66G to U13A C34G C61U, the yeast fitness falls from 0.662 to at most 0.5.

Compared with U13C A40U A57G, U13A C31G C46G A69U is lower in yeast fitness: 0.688 for the first, 0.624 for the second.

U13C C30G U35C and U13A U32G A45G A70G cannot be ordered by yeast fitness: at most 0.5 for the first, at most 0.5 for the second.

Going from U13C A42U U54C to U13C A45G, the yeast fitness rises from 0.592 to 0.916.

First: U13A C31G C34A
Second: U13A U59A U64A A70C
The yeast fitness of the first is higher: 0.624 for the first, 0.511 for the second.

U13C C31U G58C C61A A69U and U13C A14U A36U G38A A43U G67A cannot be ordered by yeast fitness: at most 0.5 for the first, at most 0.5 for the second.

Going from U13A U16A C61G to U13A C31G A42G, the yeast fitness rises from at most 0.5 to 0.699.

U13C G25C C60U C62U and U13A C46G U53C C62U A69C cannot be ordered by yeast fitness: at most 0.5 for the first, at most 0.5 for the second.

U13A C33G A36G C49A and U13C C31U C34U A40G U47A cannot be ordered by yeast fitness: at most 0.5 for the first, at most 0.5 for the second.

U13C C34G G67A and U13A C34U A40U A65C cannot be ordered by yeast fitness: at most 0.5 for the first, at most 0.5 for the second.

U13C C33A A36U and U13A G23C C24G A70G cannot be ordered by yeast fitness: at most 0.5 for the first, at most 0.5 for the second.

First: U13C C60A
Second: U13C C60U
The yeast fitness of the first is lower: 0.685 for the first, 0.725 for the second.

Going from U13C C29G A36G G41A G48C to U13C C61G G67U, the yeast fitness rises from at most 0.5 to 0.6.

First: U13C C24U U53A C66U
Second: U13C C24G G38C
The yeast fitness of the first is lower: at most 0.5 for the first, 0.592 for the second.

First: U13C A36C
Second: U13C A36G
The yeast fitness of the first is lower: 0.643 for the first, 1.01 for the second.

Compared with U13C A20U, U13A U28C A69C is lower in yeast fitness: 1.12 for the first, 0.76 for the second.

U13C C31G C33G and U13C C29U C31U U54G A65U G67A cannot be ordered by yeast fitness: at most 0.5 for the first, at most 0.5 for the second.

Going from U13A G56C A65C to U13C C60A A70G, the yeast fitness rises from at most 0.5 to 0.588.

First: U13A G23C C27G
Second: U13C C22U C27U A37C
The yeast fitness of the first is lower: 0.504 for the first, 0.563 for the second.

Going from U13A U28A to U13C C31A, the yeast fitness rises from 0.772 to 0.901.

Going from U13C C31U to U13C C27U A69U, the yeast fitness falls from 1.01 to 0.648.

U13C C33A A36C G63C C66G and U13C C29G A45U C62U cannot be ordered by yeast fitness: at most 0.5 for the first, at most 0.5 for the second.

Compared with U13C A70G, U13C A70U is lower in yeast fitness: 1.03 for the first, 0.945 for the second.

Compared with U13A C61U A70G, U13A C61U A70U is higher in yeast fitness: 0.633 for the first, 0.708 for the second.

Going from U13C A20C G48C A57G to U13A C55U, the yeast fitness rises from at most 0.5 to 0.626.

Going from U13A U32A C60G to U13A G48A G67C, the yeast fitness rises from at most 0.5 to 0.608.

Compared with U13C C27A, U13A U54A A69U is lower in yeast fitness: 0.963 for the first, 0.529 for the second.

U13C A20G U54C and U13C A14U C46U G48A C55U G68U cannot be ordered by yeast fitness: at most 0.5 for the first, at most 0.5 for the second.

Going from U13C A65C to U13C A65U, the yeast fitness rises from 0.873 to 1.02.

U13A U19C A20U C29G C33G A37G C49U and U13C A20G C46U U47A A70U cannot be ordered by yeast fitness: at most 0.5 for the first, at most 0.5 for the second.

Going from U13C A20U C62U to U13C C31U A43G C60G, the yeast fitness falls from 0.731 to at most 0.5.

U13C A15C C46G and U13A U16A C31G C33U G38C G58C C66G cannot be ordered by yeast fitness: at most 0.5 for the first, at most 0.5 for the second.

Compared with U13A U32C A65G, U13A C31A A42G G67A A69U is lower in yeast fitness: 0.705 for the first, at most 0.5 for the second.

Going from U13A G25C C27A C30G A40C C60U C66G to U13A U32C A69U, the yeast fitness rises from at most 0.5 to 0.995.

Compared with U13A U28C A45U, U13C A36U C62G A65G is lower in yeast fitness: 0.702 for the first, 0.671 for the second.

First: U13A C55U A70C
Second: U13C A36C G67U
The yeast fitness of the first is lower: 0.571 for the first, 0.637 for the second.

First: U13A U28C C55A
Second: U13C C49G C62U
The yeast fitness of the first is higher: 0.595 for the first, 0.533 for the second.

U13A G23C C24G G50A and U13C A20G A37G G58A cannot be ordered by yeast fitness: at most 0.5 for the first, at most 0.5 for the second.

Going from U13A G58C to U13A G25A, the yeast fitness rises from 0.853 to 1.01.

First: U13A U35C A36C A37U G50C
Second: U13C A37G G58A
The yeast fitness of the first is lower: at most 0.5 for the first, 0.647 for the second.

Compared with U13A G18C A36G G41C, U13C C22U is higher in yeast fitness: 0.706 for the first, 0.932 for the second.

Going from U13C A36G A40C to U13A U28C G41A G44A, the yeast fitness falls from 0.61 to at most 0.5.

First: U13C A21G U28C C31G
Second: U13A U53C U59A U64A A70C
The yeast fitness of the first is higher: 0.539 for the first, at most 0.5 for the second.

U13C A45G C61G and U13A G41A A42C G50C A70G cannot be ordered by yeast fitness: at most 0.5 for the first, at most 0.5 for the second.

Going from U13C C22U G38C A57C to U13C C22U G38C A57U, the yeast fitness falls from 0.599 to at most 0.5.

With U13C C46G C62G the yeast fitness was at most 0.5.
